Results from ChEMBL document CHEMBL1833821, “Defining the structural parameters that confer anticonvulsant activity by the site-by-site modification of (R)-N'-benzyl 2-amino-3-methylbutanamide” (J Med Chem, 2011).
The source made the active and inactive calls.

Columns and labels:
[1] = system: Mus musculus; experiment: Anticonvulsant activity in ip dosed albino CF1 mouse assessed as time of peak effect by maximal electroshock seizures test in presence of 50 miliamperes of electric current; type: functional
In short: (§1)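 Adult male albino CF-1 (Carworth Farms No. 1) mice dosed ip under NINDS ASP; MES test. Compounds with sufficient activity got a dose-response curve (4–6 doses, n = 8 per dose) at the time of peak effect (h, bracketed).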

[2] = system: Mus musculus; experiment: Anticonvulsant activity in ip dosed albino CF1 mouse assessed as protection against maximal electroshock-induced seizures in presence of 50 miliamperes of electric current; type: functional; in short: as §1
[3] = organism: Mus musculus; experiment: Protective index, ratio of TD50 for albino CF1 mouse by rotarod test to ED50 for albino CF1 mouse by maximal electroshock seizures test; type: functional
In short: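 Mouse protective index calculated as rotorod TD50 divided by MES ED50, both from ip dosing of male CF-1 mice at the NINDS ASP.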

[4] = system: Rattus norvegicus; experiment: Anticonvulsant activity in po dosed albino Sprague-Dawley rat assessed as protection against maximal electroshock-induced seizures in presence of 150 miliamperes of electric current; type: functional
In short: (§2)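 Adult male albino Sprague-Dawley rats dosed orally under NINDS ASP; MES test. ED50 in mg/kg, with time of testing noted in hours in brackets.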

[5] = organism: Rattus norvegicus; experiment: Protective index, ratio of TD50 for albino Sprague-Dawley rat to ED50 for albino Sprague-Dawley rat by maximal electroshock seizures test; type: functional
In short: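 Rat protective index calculated as behavioral toxicity TD50 divided by MES ED50, both after oral dosing of male Sprague-Dawley rats at the NINDS ASP.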

[6] = system: Mus musculus; experiment: Neurotoxicity in ip dosed albino CF1 mouse assessed as time of peak effect by rotarod test; type: toxicity, organism-based; conditions: in vivo
[7] = system: Mus musculus; experiment: Anticonvulsant activity in ip dosed albino CF1 mouse assessed as protection against subcutaneous metrazol-induced seizures; type: functional, organism-based
In short: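 Male albino CF-1 mice dosed ip under NINDS ASP; subcutaneous pentylenetetrazol (Metrazol) seizure threshold test.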

[8] = Neurotoxicity in ip dosed albino CF1 mouse assessed as minimal motor coordination impairment by rotarod test; type: toxicity, organism-based; conditions: in vivo
[9] = Neurotoxicity in po dosed albino Sprague-Dawley rat; type: toxicity, organism-based; conditions: in vivo
In short: (§3)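 Adult male albino Sprague-Dawley rats given compound orally under NINDS ASP. Behavioral toxicity was scored by the positional sense test or the gait and stance test. TD50 in mg/kg, with time in hours bracketed.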

[10] = system: Rattus norvegicus; experiment: Anticonvulsant activity in po dosed albino Sprague-Dawley rat assessed as time of peak effect by maximal electroshock seizures test in presence of 150 miliamperes of electric current; type: functional; in short: as §2
[11] = system: Rattus norvegicus; experiment: Behavioral toxicity in po dosed albino Sprague-Dawley rat assessed as time of peak effect; type: organism-based; conditions: in vivo; in short: as §3
[12] = system: Mus musculus; experiment: Anticonvulsant activity in ip dosed NMRI mouse assessed as protection against maximal electroshock-induced seizures after 30 mins in presence of 50 miliamperes of electric current; type: functional; conditions: 0.5 h

SMILES: CC(C)[C@@H](N)C(=O)NCc1ccccc1OC(F)(F)F
- Time [1]: 0.25 h
- ED50 [2]: 9.2 mg/kg
- PI [3]: 5.5
- ED50 [4]: 33 mg/kg
- PI [5]: >15
- Time [6]: 0.25 h
- Activity [7]: inactive
- TD50 [8]: 51 mg/kg
- TD50 [9]: > 500 mg/kg
- Time [10]: 0.5 h

SMILES: CCCC(CCC)C(=O)[O-].[Na+] [VALPROATE SODIUM]
- Time [1]: 0.5 h
- ED50 [2]: 270 mg/kg
- Time [6]: 0.25 h
- Time [11]: 0.5 h
- Time [10]: 0.5 h

SMILES: CC(=O)NC(C(=O)NCc1ccccc1)c1ccccc1 (racemic)
- ED50 [2]: 20 mg/kg

SMILES: CC(C)[C@@H](N)C(=O)NCC1CCCCC1
- Time [1]: 0.5 h
- ED50 [2]: 30 mg/kg
- ED50 [4]: 15 mg/kg
- Time [6]: 0.5 h
- Activity [7]: inactive
- Time [11]: 0.25 h
- TD50 [8]: 100 mg/kg
- TD50 [9]: > 30 mg/kg
- Time [10]: 0.25 h

SMILES: CC(C)[C@@H](N)C(=O)NCc1cccc(OC(F)(F)F)c1
- Time [1]: 0.25 h
- ED50 [2]: 7.1 mg/kg
- PI [3]: 4.2
- ED50 [4]: 10 mg/kg
- PI [5]: 4.3
- Time [6]: 0.25 h
- Activity [7]: inactive
- Time [11]: 1 h
- TD50 [8]: 30 mg/kg
- TD50 [9]: 43 mg/kg
- Time [10]: 1 h

SMILES: CCCC(=O)NCc1ccccc1
- Time [6]: 0.5 h
- TD50 [8]: 100 mg/kg
- TD50 [9]: > 30 mg/kg

SMILES: CC(C)[C@@H](N)C(=O)Nc1ccccc1
- Time [1]: 0.5 h
- ED50 [2]: 30 mg/kg
- Time [6]: 0.5 h
- Activity [7]: inactive
- TD50 [8]: > 30 mg/kg

SMILES: CC(C)[C@@H](N)C(=O)NCCCc1ccccc1
- Time [1]: 0.25 h
- ED50 [2]: 16 mg/kg
- PI [3]: 2.7
- ED50 [4]: < 30 mg/kg
- Time [6]: 0.25 h
- Activity [7]: inactive
- Time [11]: 0.25 h
- TD50 [8]: 43 mg/kg
- TD50 [9]: > 30 mg/kg
- Time [10]: 0.25 h

SMILES: CC(C)[C@@H](N)C(=O)NCCc1ccccc1F
- Time [1]: 0.25 h
- ED50 [2]: 27 mg/kg
- PI [3]: 2.9
- PI [5]: >25
- Time [6]: 0.25 h
- TD50 [8]: 79 mg/kg
- TD50 [9]: 500 mg/kg
- Time [10]: 4 h

SMILES: CC(C)[C@@H](N)C(=O)CCc1ccccc1.Cl
- ED50 [2]: 30 mg/kg
- Activity [7]: inactive
- TD50 [8]: 100 mg/kg

SMILES: CC(C)[C@@H](N)C(=O)NCCc1ccc(F)cc1
- ED50 [2]: 10 mg/kg
- TD50 [8]: 30 mg/kg

SMILES: CC(C)[C@@H](N)C(=S)NCc1ccccc1
- Time [1]: 0.5 h
- ED50 [2]: 30 mg/kg
- ED50 [4]: < 30 mg/kg
- Time [6]: 0.5 h
- Activity [7]: inactive
- Time [11]: 0.25 h
- TD50 [8]: 30 mg/kg
- TD50 [9]: > 30 mg/kg
- Time [10]: 0.5 h

SMILES: CC(C)[C@@H](N)C(=O)NCCc1ccccc1
- Time [1]: 0.25 h
- ED50 [2]: 10 mg/kg
- PI [3]: 5
- ED50 [4]: < 30 mg/kg
- Time [6]: 0.25 h
- Activity [7]: inactive
- Time [11]: 0.24 h
- TD50 [8]: 50 mg/kg
- TD50 [9]: > 30 mg/kg
- Time [10]: 0.25 h

SMILES: COC[C@@H](NC(C)=O)C(=O)NCc1ccccc1 [LACOSAMIDE]
- Time [1]: 0.5 h
- PI [3]: 6
- Time [6]: 0.25 h
- TD50 [9]: > 500 mg/kg
- Time [10]: 2 h

SMILES: CCC(C)C(=O)NCc1ccccc1 (racemic)
- Time [1]: 0.25 h
- ED50 [2]: 56 mg/kg
- PI [3]: 2.9
- ED50 [4]: 51 mg/kg
- PI [5]: >9.8
- Time [6]: 0.25 h
- Activity [7]: inactive
- TD50 [8]: 165 mg/kg
- TD50 [9]: > 500 mg/kg
- Time [10]: 0.5 h

SMILES: CC[C@H](C)C(=O)NCc1ccccc1
- Time [1]: 0.5 h
- ED50 [2]: 100 mg/kg
- ED50 [4]: > 30 mg/kg
- Time [6]: 0.5 h
- Time [11]: 0.25 h
- TD50 [8]: 300 mg/kg
- TD50 [9]: > 30 mg/kg
- Time [10]: 0.25 h

SMILES: CC(C)[C@@H](N)CNCc1ccccc1
- Time [1]: 0.5 h
- ED50 [2]: 30 mg/kg
- ED50 [4]: > 30 mg/kg
- Time [6]: 0.5 h
- Activity [7]: inactive
- Time [11]: 0.25 h
- TD50 [8]: 100 mg/kg
- TD50 [9]: > 30 mg/kg
- Time [10]: 0.25 h

SMILES: CC(C)[C@@H](N)C(=O)NCCc1cccc(F)c1
- Time [1]: 0.25 h
- ED50 [2]: 20 mg/kg
- PI [3]: 3.4
- ED50 [4]: 38 mg/kg
- Time [6]: 0.25 h
- TD50 [8]: 67 mg/kg
- TD50 [9]: > 500 mg/kg
- Time [10]: 0.5 h

SMILES: CC[C@@H](O)C(=O)NCc1ccccc1
- Time [1]: 0.5 h
- ED50 [2]: 100 mg/kg
- ED50 [4]: > 30 mg/kg
- Time [6]: 0.5 h
- Activity [7]: inactive
- Time [11]: 0.25 h
- TD50 [8]: 100 mg/kg
- TD50 [9]: > 30 mg/kg
- Time [10]: 0.25 h

SMILES: CN[C@@H](C(=O)NCc1ccccc1)C(C)C
- ED50 [12]: 25 mg/kg

SMILES: O=C1NC(=O)C(c2ccccc2)(c2ccccc2)N1 [PHENYTOIN]
- Time [1]: 2 h
- ED50 [4]: 30 mg/kg
- Time [6]: 0.25 h
- TD50 [9]: > 3000 mg/kg
- Time [10]: 4 h

SMILES: CC(C)[C@@H](N)C(=O)OCc1ccccc1
- Time [1]: 0.5 h
- ED50 [2]: > 300 mg/kg
- ED50 [4]: > 30 mg/kg
- Time [6]: 0.5 h
- Activity [7]: inactive
- Time [11]: 0.25 h
- TD50 [8]: > 300 mg/kg
- TD50 [9]: > 30 mg/kg
- Time [10]: 0.25 h

SMILES: CC(C)[C@H](C(=O)NCc1ccccc1)N(C)C
- Time [1]: 0.5 h
- ED50 [2]: 30 mg/kg
- Time [6]: 0.5 h
- Activity [7]: inactive
- TD50 [8]: 100 mg/kg

SMILES: CCC1(c2ccccc2)C(=O)NC(=O)NC1=O [PHENOBARBITAL]
- Time [1]: 1 h
- ED50 [2]: 22 mg/kg
- PI [3]: 3
- ED50 [4]: 9.1 mg/kg
- PI [5]: >100
- Time [6]: 0.5 h
- Time [11]: 0.5 h
- Time [10]: 5 h

SMILES: CC(C)[C@@H](N)C(=O)NCCCCc1ccccc1
- Time [1]: 0.25 h
- ED50 [2]: 11 mg/kg
- PI [3]: 3.5
- ED50 [4]: > 30 mg/kg
- Time [6]: 0.25 h
- Activity [7]: inactive
- Time [11]: 0.25 h
- TD50 [8]: 38 mg/kg
- TD50 [9]: > 30 mg/kg
- Time [10]: 0.25 h
